# In the library only some 6.7% were active in any assay of this set; here they are far more common.
# GRIN3A LBD mod: NR3A (human) ligand-binding domain modulation | NR3A LBD differential scanning fluorimetry, Tm shift; 0% = protein alone, 100% = glycine-bound protein | Tm shift relative to glycine control, % at 25 µM | 340,000 tested, 2.5% active | AID 1259313;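 active means melting temperature shift of at least 10% of the positive control shift, at one fixed dose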
# CHOP inh: inhibitors of CHOP induction in ER stress response; CHO-K1 CHOP-promoter luciferase, tunicamycin-induced, 15-18 h; inhibition, % at 10 µM; 220,000 tested, 3.8% active;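 active means compounds that reduced the stress-induced luciferase reporter signal by more than about 70% of percent inhibition, limit read from the data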;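 further: 0% = tunicamycin plus vehicle and 100% = wells without tunicamycin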
# PREPL inh: human PREPL enzyme inhibition; Q4J6C6; AID 2751; recombinant PREPL, fluorescence polarization activity-based probe; inhibition, % at 5.96 µM; 320,000 tested, 0.68% active; in the data active means inhibition above about 43%;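 further: 0% = enzyme with DMSO and 100% = wells lacking enzyme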
# Target sequence (Q4J6C6 whole entry, looked up): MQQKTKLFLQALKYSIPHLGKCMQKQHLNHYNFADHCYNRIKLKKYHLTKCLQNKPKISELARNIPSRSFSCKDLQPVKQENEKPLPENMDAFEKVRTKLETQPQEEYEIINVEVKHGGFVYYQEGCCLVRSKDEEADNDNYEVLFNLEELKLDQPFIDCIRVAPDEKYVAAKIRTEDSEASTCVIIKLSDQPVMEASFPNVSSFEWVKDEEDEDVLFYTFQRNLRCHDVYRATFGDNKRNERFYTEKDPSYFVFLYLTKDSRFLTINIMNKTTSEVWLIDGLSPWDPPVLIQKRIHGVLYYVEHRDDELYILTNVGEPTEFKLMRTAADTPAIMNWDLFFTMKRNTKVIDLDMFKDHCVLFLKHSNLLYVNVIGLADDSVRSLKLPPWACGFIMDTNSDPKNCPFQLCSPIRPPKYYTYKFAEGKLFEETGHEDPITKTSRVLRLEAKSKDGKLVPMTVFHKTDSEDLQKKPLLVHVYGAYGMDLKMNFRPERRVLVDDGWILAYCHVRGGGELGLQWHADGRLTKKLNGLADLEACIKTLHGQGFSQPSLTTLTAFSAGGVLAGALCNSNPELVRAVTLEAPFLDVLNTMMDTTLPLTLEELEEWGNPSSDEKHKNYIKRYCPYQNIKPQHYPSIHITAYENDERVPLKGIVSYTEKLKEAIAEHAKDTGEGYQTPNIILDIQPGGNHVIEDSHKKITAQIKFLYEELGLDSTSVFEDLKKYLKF
# T cruzi inh: T. cruzi replication inhibition. T. cruzi beta-gal in NIH3T3, luminescence, 90 h. inhibition, % (test concentration not listed). 300,000 tested, 1.4% active;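 active means mean inhibition across valid replicates above about 55%, limit read from the data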;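 further: signal also drops with host cell toxicity which is not excluded here; 0% = plate median of DMSO wells and 100% = zero luminescence signal; higher percent means less beta-gal luminescence so fewer parasites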
#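 System – NIH/3T3 host cells with β-galactosidase reporter T. cruzi · Doses – single 50 nL compound addition per well in DMSO · Reagent – 5000 T. cruzi trypomastigotes/well · Medium – Low-serum DMEM with 2% FBS · Timing – ≥90 h infection period, 3 h prior cell attachment · Evaluation – parasite load inhibition, % · Technique – GalScreen luminescence, 60 min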
# CSC inhib: cancer stem cell inhibition | cancer stem cell-like cells viability, luminescence | inhibition, % at 7.5 µM | 300,000 tested, 1.1% active | AID 2717; in the data active means inhibition above about 75%; tested in HMLE shEcad cells
# Beta apoptosis: blocks beta cell apoptosis. INS-1E cytokine-induced death, ATP luminescence, 48 h; percent of positive-control rescue, neutral wells zero. protection from apoptosis, % (no concentration beside the values). 300,000 tested, 0.8% active. AID 435005;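 active means Every replicate reaches about 75%, or at least half do and their mean reaches it too, limit read from the data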;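 further: 0% = cytokine-treated negative control wells and 100% = positive control rescue; higher means more ATP so stronger rescue from cytokine killing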
# * hit, by the source's call; / = not tested or not shown.
SMILES,GRIN3A LBD mod,CHOP inh,PREPL inh,T cruzi inh,CSC inhib,Beta apoptosis
Oc1c(C(Nc2cccc(C(F)(F)F)c2)c2ccncc2)ccc2cccnc12 (centres undefined),-8,37,13,79*,54,79*
CCS(=O)(=O)c1ncc(Cl)c(C(=O)Nc2ccc(S(=O)(=O)N(C)c3ccccc3)cc2)n1,-8,/,-14,32,98*,105*
COc1ccc(-c2nn(-c3ccccc3)cc2/C=N/NC(=O)c2cccc(S(=O)(=O)Nc3ccccc3Cl)c2)cc1,22*,2,4,-22,32,7
CC(C)C(NC(=O)C12CC3CC(CC(C3)C1)C2)C(=O)N/N=C/C1=C(N2CCOCC2)C(=C\c2cccc([N+](=O)[O-])c2)/CC1 (centres undefined),-12,28,-1,56*,/,-6
Clc1ccc(CCNc2ncnc3c2nnn3Cc2ccccc2)cc1,1,/,-4,12,-8,6
CCOC(=O)C1=CN(Cc2ccco2)S(=O)(=O)N(C)C1CC (centres undefined),-1,/,/,/,/,/
CCCCOC(=O)Nc1ccc(S(=O)(=O)Nc2ccc([N+](=O)[O-])cc2)cc1,17*,-2,-5,0,6,11
CCCOc1ccc(CNC(=S)Nc2ccccc2)cc1Cl,18*,/,-5,-2,5,-1
COc1ccc(C(=O)Nc2nc3ccc(S(C)(=O)=O)cc3s2)cc1,10*,-3,11,-12,/,5
CCOc1ccc(C(=O)CC(NCc2cccs2)C(=O)O)cc1 (centres undefined),-2,37,2,-17,-10,/
Fc1ccc(-c2cc(C(F)(F)F)nc(NCC3CCCO3)n2)cc1 (centres undefined),-1,84*,-1,23,/,0
O=C(COC(=O)c1cncc(Br)c1)NC1CCCCCC1,-1,9,15,4,-3,4
CC1(NC(=O)CSc2nnc(-c3c[nH]c4ccccc34)n2C2CC2)CCS(=O)(=O)C1 (centres undefined),3,/,-1,/,-10,-5
O=C1[C@H](Cc2ccccc2)NCCCC[C@H](c2ccc(Cl)cc2)N1Cc1ccccc1,10*,/,/,/,/,/
Oc1ccc(/C=N/Nc2nccnc2Cl)c(O)c1,18*,65,12,59*,95*,75*
OC1(c2ccc(Cl)cc2)CCN(Cc2c[nH]c3ccccc23)CC1,1,-5,-3,30,8,/
Cc1ccccc1CN(C)CC(=O)NC(C)CCc1ccccc1 (centres undefined),0,22,-15,16,5,-10
O=C(NCC1COc2ccccc2O1)c1ccc(NC(=O)C(c2ccccc2)c2ccccc2)cc1 (centres undefined),6,47,-17,85*,12,21
COc1ccc(OC)c(S(=O)(=O)NCC(c2ccc3c(c2)OCO3)N2CCOCC2)c1 (centres undefined),0,/,2,-2,-13,-1
O=C(COC(=O)C1CC2C=CC1C2)Nc1ccc2c(c1)OC(F)(F)O2 (centres undefined),-5,91*,-6,16,3,-4
CCOc1ccc2nc(N/C(N)=N/C(=S)Nc3cccc(OC)c3)nc(C)c2c1,14*,-17,2,44,31,-3
Cc1ccc(C(=O)COC(=O)C2CC3CCCC(C2)C3=O)cc1[N+](=O)[O-] (centres undefined),-3,/,-3,-12,-12,-2
N#CCSc1nc2c(cc1C#N)CCCC2,0,-15,13,-6,-3,/
CCC(C)(C(=O)NC1CCCC1)N(C(C)=O)c1ccc(C)cc1 (centres undefined),-1,-4,11,-9,-1,-3
CC(C)CC1NC(=O)N(CC(=O)Nc2ccc(-c3ccccc3)cc2)C1=O (centres undefined),13*,/,11,/,/,-9
SMILES,GRIN3A LBD mod,CHOP inh,PREPL inh,T cruzi inh,CSC inhib,Beta apoptosis
CCOc1ccc(Nc2nnc(SCc3nc4ccccc4c(=O)[nH]3)s2)cc1,1,96*,-11,-4,14,16
COc1ccc(CNc2nc3c(c(=O)n(Cc4ccc(Br)cc4)c(=O)n3C)n2C)cc1,4,73*,1,-10,-1,9
O=C1CS(=O)(=O)N(Cc2cccc(F)c2)c2ccc(Br)cc21,-12,/,14,/,34,-1
CC(=O)Nc1ccc(NC(=O)CSc2nnc(NC(=O)c3cccc(F)c3)s2)cc1,31*,/,3,-8,4,1
CSc1ccc(/C=C/c2ccc3cccc(O)c3n2)cc1,0,-32,7,33,61,16
Cc1cc(C)c2c(N)c3cccc(C)c3nc2n1,-1,-8,20,58*,-4,98*

# Compound activity from PubChem BioAssay.
